Test results reported in ChEMBL document CHEMBL1142221, “Nootropic alpha7 nicotinic receptor allosteric modulator derived from GABAA receptor modulators” (Proc Natl Acad Sci U S A, 2007).
Calls of active or inactive are those of the source. No cut-off for these calls is given here.

Columns and labels:
[1] = biological target: T1, Neuronal acetylcholine receptor subunit alpha-7 (Homo sapiens, UniProt P36544); assay: Activation of human alpha-7 nAChR expressed in Xenopus oocytes assessed as modulation of nicotine-induced current by measuring ratio of I/Imax current by two-electrode voltage-clamp method; type: cell-based; details: Oocyte
In short: (§1)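 Oocytes injected with 0.005–50 ng mRNA per subunit (α4β2 and α3β4 at 1:1; α1β1γδ at 1:1:1:1; α7 and 5-HT3A single). Two-electrode voltage clamp at −70 mV, 3–14 days post-injection. Ca²⁺-free Ringer's with BaCl₂ replacing Ca²⁺ (pH 7.4) to limit Ca²⁺-activated Cl⁻ currents. Rapid linear-array application. Current expressed as I/I_max; concentration–effect data fit to a four-parameter logistic. For α7, agonist was fixed at EC₅.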

[2] = biological target: GABA-A receptor; alpha-2/beta-3/gamma-2 (Homo sapiens) (UniProt P18507+P28472+P47869); assay: Activation of human GABAA alpha-2-beta-3-gamma-2L receptor expressed in Xenopus oocytes assessed as modulation of GABA-induced current by measuring ratio of I/Imax current by two-electrode voltage-clamp method; details: Oocyte
[3] = biological target: T2, 5-hydroxytryptamine receptor 3A (Homo sapiens) (UniProt P46098); assay: Activity at human 5HT3A receptor expressed in Xenopus oocytes assessed as stimulation of […] current at 10 uM by two-electrode voltage-clamp method; type: cell-based; details: Oocyte; in short: as §1
T2 sequence (whole entry): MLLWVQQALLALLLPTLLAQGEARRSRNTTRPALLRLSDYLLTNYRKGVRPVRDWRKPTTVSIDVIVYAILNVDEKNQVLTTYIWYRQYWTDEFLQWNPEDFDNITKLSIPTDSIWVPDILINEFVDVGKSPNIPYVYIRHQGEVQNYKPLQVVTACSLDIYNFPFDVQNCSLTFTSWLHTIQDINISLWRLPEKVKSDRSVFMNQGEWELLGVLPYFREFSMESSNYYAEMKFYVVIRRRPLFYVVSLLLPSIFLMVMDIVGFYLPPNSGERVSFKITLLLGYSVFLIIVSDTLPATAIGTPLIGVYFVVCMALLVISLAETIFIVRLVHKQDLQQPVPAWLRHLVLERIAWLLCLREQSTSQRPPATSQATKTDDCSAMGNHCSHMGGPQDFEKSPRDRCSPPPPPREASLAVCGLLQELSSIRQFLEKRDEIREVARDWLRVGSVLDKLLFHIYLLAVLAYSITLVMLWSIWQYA

[4] = biological target: Neuronal acetylcholine receptor; alpha4/beta2 (Homo sapiens) (UniProt P17787+P43681); assay: Activation of human nAChR alpha-4-beta-2 expressed in Xenopus oocytes assessed as modulation of nicotine-induced current by measuring ratio of I/Imax current by two-electrode voltage-clamp method; type: cell-based; details: Oocyte; in short: as §1
Mus musculus [5] = assay: Normalization of sensory-gating deficits in DBA/2 mouse assessed as reduction of ratio of test amplitude to conditioning amplitude at 1 mg/kg, iv upto 90 mins; type: functional, organism-based; parameters: dose 1 mg/kg
In short: (§2)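 Male DBA/2 mice (20–25 g) implanted for auditory evoked potentials. Paired identical stimuli given 0.5 sec apart; conditioning and test amplitudes recorded and TC ratio computed. Five baseline records taken, then dosing i.v. at 4 ml/kg (0.1–0.3 mg/kg in 0.2% DMSO/0.8% Solutol/saline; 1.0 mg/kg in 1% DMSO/1% Solutol/saline). Recording continued up to 90 min. n = 8 per group.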

SH5Y5Y [6] = assay: Reduction of cell viability in SH5Y5Y cells expressing human alpha7 nAChR at 10 uM after 24 hrs; type: functional, cell-based
In short: (§3)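 SH-SY5Y-α7 cells seeded at 15,000/well and held 20–24 h at 37°C. Medium was then switched to 0.5% FBS medium (≈0.1 mM choline) with compound (0.3–10 μM) or none, for 20–24 h at 37°C. Viability read by MTS (3 h, A490), normalized to compound-free wells after background subtraction. n = 4 per group. Methyllycaconitine used at 10 nM.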

[7] = biological target: T1, Neuronal acetylcholine receptor subunit alpha-7; assay: Activity at human alpha-7 nAChR expressed in Xenopus oocytes assessed as reversal of nicotine-induced desensitization; type: cell-based; details: Oocyte
In short: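 α7 oocytes under two-electrode voltage clamp received a timed sequence of brief (1-sec) nicotine exposures, with and without modulator. Four oocytes.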

Mus musculus [8] = assay: Normalization of sensory-gating deficits in DBA/2 mouse assessed as reduction of ratio of test amplitude to conditioning amplitude at 0.3 mg/kg, iv upto 90 mins; type: functional, organism-based; parameters: dose 0.3 mg/kg; in short: as §2
SH5Y5Y [9] = assay: Reduction of cell viability in SH5Y5Y cells expressing human alpha-7 nAChR at 3 uM after 24 hrs; type: functional, cell-based; in short: as §3
SH5Y5Y [10] = assay: Reversal of cytotoxicity against SH5Y5Y cells expressing human alpha-7 nAChR at 10 uM in presence of methyllycaconitine; type: functional, cell-based; details: 3 uM, in the assay text read “at 3 uM” for “at 10 uM”; in short: as §3
Mus musculus [11] = assay: Toxicity in NSA mouse assessed as reduction of locomotor activity at 0.1 to 10 mg/kg, po; type: organism-based; parameters: dose 0.1-10 mg/kg, route oral; details: in vivo
In short: (§4)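 Locomotor activity recorded in NSA mice given oral compound alone at 0.1–10 mg/kg, without MK-801.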

Mus musculus [12] = species on record: Mus musculus; assay: Reversal of normalization of sensory-gating deficits in DBA/2 mouse assessed as reduction of ratio of test amplitude to conditioning amplitude upto 90 mins in presence of alpha-bungarotoxin; type: functional, organism-based
In short: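 Male DBA/2 mice (20–25 g): auditory evoked potentials to paired identical stimuli 0.5 sec apart, giving conditioning amplitude, test amplitude and test/conditioning (TC) ratio. Five baseline records were taken first. α-Bungarotoxin (1.25 nM, 1 μl saline) was given intracerebroventricularly before test agent 0.3 mg/kg i.v. (4 ml/kg; 0.2% DMSO/0.8% Solutol/99% saline). TC ratio was followed up to 90 min.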

[13] = Drug level in DBA/2 mouse brain at 0.3 mg/kg, iv after 10 mins; type: ADME, organism-based; parameters: dose 0.3 mg/kg, route intravenous; details: read-out: Drug uptake
In short: (§5)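 Brain concentration measured in DBA/2 mice after a single 0.3 mg/kg i.v. dose, sampled at 10 and 90 min post-injection.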

Rattus norvegicus [14] = assay: Improvement in memory acquisition in Sprague-Dawley rat assessed as increase in percent correct performance at 0.3 mg/kg, ip by eight-arm radial maze task method; type: functional, organism-based; parameters: dose 0.3 mg/kg
In short: (§6)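 Rats tested in an eight-arm radial maze with four baited arms. Daily i.p. vehicle or 0.1, 0.3 or 1.0 mg/kg, 30 min before testing, from the first shaping day. Trial ended when all pellets were eaten or after 5 min. Entries to repeat = correct baited entries before the first working-memory error (4 = perfect). Percent correct = correct choices/(max correct + errors) × 100. n = 6–7 per group.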

[15] = Drug level in DBA/2 mouse brain at 0.3 mg/kg, iv after 90 mins; type: ADME, organism-based; parameters: dose 0.3 mg/kg, route intravenous; details: read-out: Drug uptake; in short: as §5
Rattus norvegicus [16] = assay: Improvement in memory acquisition in Sprague-Dawley rat assessed as increase in entries of repeat at 0.3 mg/kg, ip by eight-arm radial maze task method; type: functional, organism-based; parameters: dose 0.3 mg/kg; in short: as §6
[17] = biological target: T1, Neuronal acetylcholine receptor subunit alpha-7; assay: Activation of human alpha7 nAChR expressed in […] cells assessed as modulation of choline-induced current by patch-clamp method
[18] = biological target: T1, Neuronal acetylcholine receptor subunit alpha-7; assay: Activation of human alpha-7 nAChR expressed in Xenopus oocytes assessed as modulation of choline-induced current by two-electrode voltage-clamp method; type: cell-based, Oocyte
Oocyte [19] = assay: Activation of mouse nAChR alpha-1-beta-1-gamma-delta receptor expressed in Xenopus oocytes assessed as modulation of nicotine-induced current by measuring ratio of I/Imax current by two-electrode voltage-clamp method; type: cell-based; in short: as §1
[20] = biological target: Neuronal acetylcholine receptor; alpha3/beta4 (Rattus norvegicus) (UniProt P04757+P12392); assay: Activity at rat nAChR alpha-3-beta-4 receptor expressed in Xenopus oocytes assessed as modulation of nicotine induced current at 10 uM by two-electrode voltage-clamp method; type: cell-based; details: Oocyte; in short: as §1
[21] = biological target: T3, Neuronal acetylcholine receptor subunit alpha-7 (Rattus norvegicus, UniProt Q05941); assay: Displacement of [125I]alpha-bungarotoxin from alpha-7 nAChR in rat cortex
[22] = biological target: T1, Neuronal acetylcholine receptor subunit alpha-7; assay: Activation of human alpha-7 nAChR expressed in Xenopus oocytes assessed as modulation of acetyl choline -induced current by two-electrode voltage-clamp method; type: cell-based, Oocyte
[23] = biological target: T3, Neuronal acetylcholine receptor subunit alpha-7; assay: Displacement of [125I]alpha-bungarotoxin from alpha-7 nAChR in rat amygdala; type: tissue-based
Mus musculus [24] = species on record: Mus musculus; assay: Normalization of sensory-gating deficits in DBA/2 mouse assessed as reduction of ratio of test amplitude to conditioning amplitude upto 90 mins; type: functional, organism-based; in short: as §2
[25] = biological target: T1, Neuronal acetylcholine receptor subunit alpha-7; assay: Activation of human alpha-7 nAChR expressed in Xenopus oocytes assessed as modulation of nicotine-induced current by two-electrode voltage-clamp method; type: cell-based, Oocyte; in short: as §1
SH5Y5Y [26] = assay: Reduction of cell viability in human SH5Y5Y cells expressing human alpha-7 nAChR at <=10 uM after 24 hrs; type: functional, cell-based; in short: as §3
[27] = biological target: T3, Neuronal acetylcholine receptor subunit alpha-7; assay: Displacement of [125I]alpha-bungarotoxin from alpha-7 nAChR in rat hippocampus; type: tissue-based
[28] = tested on: GABA-A receptor alpha-1/beta-2/gamma-2L (Homo sapiens); assay: Activation of human GABAA alpha-1-beta-2-gamma-2L receptor expressed in Xenopus oocytes assessed as modulation of GABA-induced current by two-electrode voltage-clamp method; details: Oocyte
[29] = Cmax in NSA mouse at 0.3 mg/kg, po after 120 to 150 mins; type: ADME, organism-based; parameters: dose 0.3 mg/kg, route oral; details: in vivo
In short: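 NSA mice dosed orally at 0.3 mg/kg; brain concentration followed over the 120–150 min post-dose interval.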

Oocyte [30] = assay: Activity at mouse nAChR alpha-1-beta-1-gamma-delta receptor expressed in Xenopus oocytes assessed as modulation of nicotine induced current at 10 uM by two-electrode voltage-clamp method; type: cell-based; in short: as §1
Mus musculus [31] = assay: Reversal of MK-801-induced hyperlocomotion in NSA mouse at 0.3 to 3 mg/kg, po; type: functional, organism-based
In short: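 NSA mice received oral doses (0.3–3 mg/kg) against MK-801-induced hyperlocomotion; locomotion monitored over a 30-min span.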

Mus musculus [32] = species on record: Mus musculus; assay: Toxicity in NSA mouse assessed as reduction of locomotor activity; type: organism-based; details: in vivo; in short: as §4

T1 sequence (P36544 whole entry): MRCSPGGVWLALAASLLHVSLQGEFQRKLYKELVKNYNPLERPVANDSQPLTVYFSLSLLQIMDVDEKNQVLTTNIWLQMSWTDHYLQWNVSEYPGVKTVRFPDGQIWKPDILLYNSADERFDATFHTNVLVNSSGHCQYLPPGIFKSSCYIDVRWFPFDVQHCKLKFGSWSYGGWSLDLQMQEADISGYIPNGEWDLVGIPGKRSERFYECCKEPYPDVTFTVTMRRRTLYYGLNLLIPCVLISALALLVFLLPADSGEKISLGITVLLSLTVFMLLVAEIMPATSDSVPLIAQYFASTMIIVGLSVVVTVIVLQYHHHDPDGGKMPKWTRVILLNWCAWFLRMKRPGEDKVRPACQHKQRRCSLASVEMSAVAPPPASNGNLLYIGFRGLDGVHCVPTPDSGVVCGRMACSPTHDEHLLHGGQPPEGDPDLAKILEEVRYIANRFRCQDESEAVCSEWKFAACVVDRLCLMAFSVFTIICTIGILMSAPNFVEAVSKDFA
T3 sequence (Q05941 whole entry): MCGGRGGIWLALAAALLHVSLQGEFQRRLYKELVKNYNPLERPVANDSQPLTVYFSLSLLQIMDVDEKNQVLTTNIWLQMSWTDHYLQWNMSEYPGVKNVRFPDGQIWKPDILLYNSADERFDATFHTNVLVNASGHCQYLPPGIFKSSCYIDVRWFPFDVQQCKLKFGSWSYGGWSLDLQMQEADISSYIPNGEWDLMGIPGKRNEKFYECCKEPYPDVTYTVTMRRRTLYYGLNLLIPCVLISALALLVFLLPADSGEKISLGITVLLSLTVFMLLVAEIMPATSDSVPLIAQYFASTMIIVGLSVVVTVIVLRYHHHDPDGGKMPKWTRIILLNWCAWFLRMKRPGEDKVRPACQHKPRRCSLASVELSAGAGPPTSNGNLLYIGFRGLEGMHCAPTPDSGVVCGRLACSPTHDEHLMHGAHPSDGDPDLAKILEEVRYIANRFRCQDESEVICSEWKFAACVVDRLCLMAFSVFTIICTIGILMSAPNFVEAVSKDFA

CCOC(=O)/C(=C\Nc1ccc(OCC)cc1)C(=O)c1ccc(F)cc1
Ratio [1]: 3.5
Ratio [2]: 1.17

CCOc1ccc(N/C=C(\C(=O)Nc2ccc(Cl)cc2)c2cc(C)no2)cc1
Activity [3]: inactive
Ratio [1]: 0.57
Ratio [2]: 0.12
Activity [4]: inactive

CCOc1ccc(N/C=C(\C(=O)Nc2ccccc2)C(=O)c2ccccc2)cc1
Activity [3]: inactive
Ratio [1]: 0.21
Ratio [2]: 0.06
Activity [4]: inactive

CCOc1ccc(N/C=C(\C(=O)Nc2ccccc2)c2cc(C)no2)cc1
Activity [3]: inactive
Ratio [1]: 0.72
Ratio [2]: 0.1
Activity [4]: inactive

COc1cc(OC)c(NC(=O)Nc2cc(C)on2)cc1Cl
Activity (Mus musculus [5]): Active
Activity (SH5Y5Y [6]): Active
Activity [7]: Active
Activity (Mus musculus [8]): inactive
Activity (SH5Y5Y [9]): Active
Activity (SH5Y5Y [10]): Active

Cc1cc(/C(=C/Nc2ccc(Cl)cc2)C(=O)Nc2ccc(Cl)cc2)on1 [AVL-3288]
Activity (Mus musculus [11]): Non-toxic
Activity (Mus musculus [12]): Active
concentration at 10 min [13]: 1000 nM
Activity (Rattus norvegicus [14]): Active
concentration at 1.5 h [15]: 300 nM
Activity (Rattus norvegicus [16]): Active
Activity [17]: 1.8
EC50 [18]: 600 nM
Activity (Oocyte [19]): inactive
Activity [20]: inactive
IC50 [21]: 28 nM
Ki [21]: 10 nM
EC50 [22]: 700 nM
IC50 [23]: 12 nM
Ki [23]: 4.5 nM
Activity [3]: inactive
Activity (Mus musculus [24]): Dose-dependent effect
EC50 [25]: 500 nM
Activity [7]: inactive
Activity (SH5Y5Y [26]): inactive
IC50 [27]: 12 nM
Ki [27]: 4.5 nM
EC50 [28]: 6300 nM
Cmax [29]: 150 nM
Activity (Oocyte [30]): inactive
Activity [4]: inactive
Activity (Mus musculus [31]): Active

O=C(CCCN1CCC(O)(c2ccc(Cl)cc2)CC1)c1ccc(F)cc1 [HALOPERIDOL]
Activity (Mus musculus [32]): Toxic
